Measurements reported in ChEMBL document CHEMBL1156448, “Identification of an efficacy switch region in the ghrelin receptor responsible for interchange between agonism and inverse agonism” (J Biol Chem, 2007).

What was measured:
[1] = target: T1, Growth hormone secretagogue receptor type 1 (Homo sapiens, UniProt Q92847, D99K); experiment: Agonist activity at human ghrelin receptor Asp2:20Lys(Asp99) mutant expressed in african green monkey COS7 cells assessed as inhibition of inositol phosphate accumulation; type: functional, cell-based, COS-7
Outline: (§1)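 COS-7 cells transiently transfected (calcium phosphate with chloroquine; receptor cDNA 20 μg/75 cm2, the amount giving maximal basal signaling), labelled one day later for 24 h with 5 μCi myo-[3H]inositol. Preincubated in HEPES buffer pH 7.4 with 10 mm LiCl, 30 min at 37 °C, then exposed to various peptide concentrations, 45 min at 37 °C. Inositol phosphates recovered on anion-exchange resin; duplicates; EC50 by nonlinear regression.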

[2] = target: T2, Growth hormone secretagogue receptor type 1 (Homo sapiens, UniProt Q92847); experiment: Agonist activity at human ghrelin receptor Asp2:20Asn(Asp99) mutant expressed in african green monkey COS7 cells assessed as inhibition of inositol phosphate accumulation; type: functional, cell-based; settings: cos-7; outline: as §1
Target sequence in this assay (Q92847 whole entry, looked up): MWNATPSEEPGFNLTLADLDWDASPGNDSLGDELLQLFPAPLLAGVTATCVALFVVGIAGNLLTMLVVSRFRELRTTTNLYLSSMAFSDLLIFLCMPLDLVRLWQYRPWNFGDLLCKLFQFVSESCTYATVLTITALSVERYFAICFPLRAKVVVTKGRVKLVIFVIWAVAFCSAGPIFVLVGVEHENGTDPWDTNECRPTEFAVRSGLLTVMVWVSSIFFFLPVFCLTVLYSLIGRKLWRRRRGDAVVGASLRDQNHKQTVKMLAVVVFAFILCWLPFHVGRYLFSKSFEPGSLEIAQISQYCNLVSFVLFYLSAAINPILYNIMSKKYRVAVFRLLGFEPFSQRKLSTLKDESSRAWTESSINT

[3] = target: T2, Growth hormone secretagogue receptor type 1; experiment: Inverse agonist activity at human wild type ghrelin receptor expressed in african green monkey COS7 cells assessed as inhibition of constitutively stimulated inositol phosphate accumulation; type: functional, cell-based, COS-7; outline: as §1
Target sequence in this assay (Q92847 whole entry): as the sequence (Q92847 whole entry, looked up) above

[4] = target: T2, Growth hormone secretagogue receptor type 1; experiment: Displacement of [35S]MK677 from human ghrelin receptor expressed in african green monkey COS7 cells; type: cell-based, COS-7
Target sequence in this assay (Q92847 whole entry): as the sequence (Q92847 whole entry, looked up) above

[5] = target: T2, Growth hormone secretagogue receptor type 1; experiment: Inverse agonist activity at human ghrelin receptor expressed in african green monkey COS7 cells assessed as constitutively stimulated inositol phosphate accumulation; type: functional, cell-based, COS-7
Target sequence in this assay (Q92847 whole entry): as the sequence (Q92847 whole entry, looked up) above

[6] = target: T3, Growth hormone secretagogue receptor type 1 (Homo sapiens, UniProt Q92847, Q120A); experiment: Inverse agonist activity at human ghrelin receptor Gln3:05Ala(Gln120) mutant expressed in african green monkey COS7 cells assessed as inhibition of constitutively stimulated inositol phosphate accumulation; type: functional, cell-based, COS-7; outline: as §1
[7] = target: T4, Growth hormone secretagogue receptor type 1 (Homo sapiens, UniProt Q92847, S123A); experiment: Inverse agonist activity at human ghrelin receptor Ser3:08Ala(Ser123) mutant expressed in african green monkey COS7 cells assessed as inhibition of constitutively stimulated inositol phosphate accumulation; type: functional, cell-based, COS-7; outline: as §1
[8] = target: T5, Growth hormone secretagogue receptor type 1 (Homo sapiens, UniProt Q92847, E124Q); experiment: Inverse agonist activity at human ghrelin receptor Glu3:09Gln(Glu124) mutant expressed in african green monkey COS7 cells assessed as inhibition of constitutively stimulated inositol phosphate accumulation; type: functional, cell-based, COS-7; outline: as §1
[9] = target: T6, Growth hormone secretagogue receptor type 1 (Homo sapiens, UniProt Q92847, S174A); experiment: Inverse agonist activity at human ghrelin receptor Ser4:16Ala(Ser174) mutant expressed in african green monkey COS7 cells assessed as inhibition of constitutively stimulated inositol phosphate accumulation; type: functional, cell-based, COS-7; outline: as §1
[10] = target: T7, Growth hormone secretagogue receptor type 1 (Homo sapiens, UniProt Q92847, M213A); experiment: Inverse agonist activity at human ghrelin receptor Met5:05Ala(Met213) mutant expressed in african green monkey COS7 cells assessed as inhibition of constitutively stimulated inositol phosphate accumulation; type: functional, cell-based, COS-7; outline: as §1
[11] = target: T8, Growth hormone secretagogue receptor type 1 (Homo sapiens, UniProt Q92847, V216A); experiment: Inverse agonist activity at human ghrelin receptor Val5:08Ala(Val216) mutant expressed in african green monkey COS7 cells assessed as inhibition of constitutively stimulated inositol phosphate accumulation; type: functional, cell-based, COS-7; outline: as §1
[12] = target: T9, Growth hormone secretagogue receptor type 1 (Homo sapiens, UniProt Q92847, S217A); experiment: Inverse agonist activity at human ghrelin receptor Ser5:09Ala(Ser217) mutant expressed in african green monkey COS7 cells assessed as inhibition of constitutively stimulated inositol phosphate accumulation; type: functional, cell-based, COS-7; outline: as §1
[13] = target: T10, Growth hormone secretagogue receptor type 1 (Homo sapiens, UniProt Q92847, F220A); experiment: Inverse agonist activity at human ghrelin receptor Phe5:12Ala(Phe220) mutant expressed in african green monkey COS7 cells assessed as inhibition of constitutively stimulated inositol phosphate accumulation; type: functional, cell-based, COS-7; outline: as §1
[14] = target: T11, Growth hormone secretagogue receptor type 1 (Homo sapiens, UniProt Q92847, R283Q); experiment: Inverse agonist activity at human ghrelin receptor Arg6:20Gln(Arg283) mutant expressed in african green monkey COS7 cells assessed as inhibition of constitutively stimulated inositol phosphate accumulation; type: functional, cell-based, COS-7; outline: as §1
[15] = target: T12, Growth hormone secretagogue receptor type 1 (Homo sapiens, UniProt Q92847, N305A); experiment: Inverse agonist activity at human ghrelin receptor Asn7:02Ala(Asn305) mutant expressed in african green monkey COS7 cells assessed as inhibition of constitutively stimulated inositol phosphate accumulation; type: functional, cell-based, COS-7; outline: as §1
[16] = target: T2, Growth hormone secretagogue receptor type 1; experiment: Inverse agonist activity at human ghrelin receptor Phe7:06Leu(Phe306) mutant expressed in african green monkey COS7 cells assessed as inhibition of constitutively stimulated inositol phosphate accumulation; type: functional, cell-based; settings: cos-7; outline: as §1
Target sequence in this assay (Q92847 whole entry, looked up): as above

[17] = target: T13, Growth hormone secretagogue receptor type 1 (Homo sapiens, UniProt Q92847, F312A); experiment: Inverse agonist activity at human ghrelin receptor Phe7:09Ala(Phe312) mutant expressed in african green monkey COS7 cells assessed as inhibition of constitutively stimulated inositol phosphate accumulation; type: functional, cell-based, COS-7; outline: as §1
[18] = target: T14, Growth hormone secretagogue receptor type 1 (Homo sapiens, UniProt Q92847, F119S); experiment: Agonist activity at human ghrelin receptor Phe3:04Ser(phe119) mutant expressed in african green monkey COS7 cells assessed as stimulation of constitutively stimulated inositol phosphate accumulation
[19] = target: T15, Growth hormone secretagogue receptor type 1 (Homo sapiens, UniProt Q92847, I178A); experiment: Agonist activity at human ghrelin receptor Ile4:20Ala(Ile178) mutant expressed in african green monkey COS7 cells assessed as stimulation of constitutively stimulated inositol phosphate accumulation
[20] = target: T2, Growth hormone secretagogue receptor type 1; experiment: Agonist activity at human wild type ghrelin receptor expressed in african green monkey COS7 cells assessed as stimulation of constitutively stimulated inositol phosphate accumulation; type: functional, cell-based, COS-7
Outline: (§2)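 COS-7 cells transiently transfected (calcium phosphate with chloroquine, cDNA amount giving maximal basal signaling, 20 μg/75 cm2). After 1 day, labeled 24 h with 5 μCi myo-[3H]inositol. Washed in HEPES buffer pH 7.4, preincubated 30 min at 37 °C with 10 mM LiCl, then exposed to peptide concentrations for 45 min at 37 °C. Formic acid extraction, anion-exchange purification. Duplicate determinations. EC50 by nonlinear regression.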
Target sequence in this assay (Q92847 whole entry): as the sequence (Q92847 whole entry, looked up) above

[21] = target: T2, Growth hormone secretagogue receptor type 1; experiment: Agonist activity at human ghrelin receptor Asp2:20Asn(Asp99) mutant expressed in african green monkey COS7 cells assessed as stimulation of constitutively stimulated inositol phosphate accumulation; type: functional, cell-based; settings: cos-7; outline: as §2
Target sequence in this assay (Q92847 whole entry, looked up): as above

[22] = target: T1, Growth hormone secretagogue receptor type 1; experiment: Agonist activity at human ghrelin receptor Asp2:20Lys(Asp99) mutant expressed in african green monkey COS7 cells assessed as stimulation of constitutively stimulated inositol phosphate accumulation; type: functional, cell-based, COS-7; outline: as §2
[23] = target: T14, Growth hormone secretagogue receptor type 1; experiment: Agonist activity at human ghrelin receptor Phe3:04Ser(phe119) mutant expressed in african green monkey COS7 cells assessed as stimulation of constitutively stimulated inositol phosphate accumulation; type: functional, cell-based, COS-7; outline: as §2
[24] = target: T3, Growth hormone secretagogue receptor type 1; experiment: Agonist activity at human ghrelin receptor Gln3:05Ala(Gln120) mutant expressed in african green monkey COS7 cells assessed as stimulation of constitutively stimulated inositol phosphate accumulation; type: functional, cell-based, COS-7; outline: as §2
[25] = target: T5, Growth hormone secretagogue receptor type 1; experiment: Agonist activity at human ghrelin receptor Glu3:09Gln(Glu124) mutant expressed in african green monkey COS7 cells assessed as stimulation of constitutively stimulated inositol phosphate accumulation; type: functional, cell-based, COS-7; outline: as §2
[26] = target: T6, Growth hormone secretagogue receptor type 1; experiment: Agonist activity at human ghrelin receptor Ser4:16Ala(Ser174) mutant expressed in african green monkey COS7 cells assessed as stimulation of constitutively stimulated inositol phosphate accumulation; type: functional, cell-based, COS-7; outline: as §2
[27] = target: T15, Growth hormone secretagogue receptor type 1; experiment: Agonist activity at human ghrelin receptor Ile4:20Ala(Ile178) mutant expressed in african green monkey COS7 cells assessed as stimulation of constitutively stimulated inositol phosphate accumulation; type: functional, cell-based, COS-7; outline: as §2
[28] = target: T7, Growth hormone secretagogue receptor type 1; experiment: Agonist activity at human ghrelin receptor Met5:05Ala(Met213) mutant expressed in african green monkey COS7 cells assessed as stimulation of constitutively stimulated inositol phosphate accumulation; type: functional, cell-based, COS-7; outline: as §2
[29] = target: T8, Growth hormone secretagogue receptor type 1; experiment: Agonist activity at human ghrelin receptor Val5:08Ala(Val216) mutant expressed in african green monkey COS7 cells assessed as stimulation of constitutively stimulated inositol phosphate accumulation; type: functional, cell-based, COS-7; outline: as §2
[30] = target: T9, Growth hormone secretagogue receptor type 1; experiment: Agonist activity at human ghrelin receptor Ser5:09Ala(Ser217) mutant expressed in african green monkey COS7 cells assessed as stimulation of constitutively stimulated inositol phosphate accumulation; type: functional, cell-based, COS-7; outline: as §2
[31] = target: T10, Growth hormone secretagogue receptor type 1; experiment: Agonist activity at human ghrelin receptor Phe5:12Ala(Phe220) mutant expressed in african green monkey COS7 cells assessed as stimulation of constitutively stimulated inositol phosphate accumulation; type: functional, cell-based, COS-7; outline: as §2
[32] = target: Growth hormone secretagogue receptor type 1 (Homo sapiens, UniProt Q92847, F279A); experiment: Agonist activity at human ghrelin receptor Phe6:16Ala(Phe279) mutant expressed in african green monkey COS7 cells assessed as stimulation of constitutively stimulated inositol phosphate accumulation; type: functional, cell-based, COS-7; outline: as §2
[33] = target: T11, Growth hormone secretagogue receptor type 1; experiment: Agonist activity at human ghrelin receptor Arg6:20Gln(Arg283) mutant expressed in african green monkey COS7 cells assessed as stimulation of constitutively stimulated inositol phosphate accumulation; type: functional, cell-based, COS-7; outline: as §2
[34] = target: T12, Growth hormone secretagogue receptor type 1; experiment: Agonist activity at human ghrelin receptor Asn7:02Ala(Asn305) mutant expressed in african green monkey COS7 cells assessed as stimulation of constitutively stimulated inositol phosphate accumulation; type: functional, cell-based, COS-7; outline: as §2
[35] = target: T2, Growth hormone secretagogue receptor type 1; experiment: Agonist activity at human ghrelin receptor Phe7:06Leu(Phe306) mutant expressed in african green monkey COS7 cells assessed as stimulation of constitutively stimulated inositol phosphate accumulation; type: functional, cell-based; settings: cos-7; outline: as §2
Target sequence in this assay (Q92847 whole entry, looked up): as above

[36] = target: T13, Growth hormone secretagogue receptor type 1; experiment: Agonist activity at human ghrelin receptor Phe7:09Ala(Phe312) mutant expressed in african green monkey COS7 cells assessed as stimulation of constitutively stimulated inositol phosphate accumulation; type: functional, cell-based, COS-7; outline: as §2
[37] = target: T4, Growth hormone secretagogue receptor type 1; experiment: Inverse agonist activity at human ghrelin receptor Ser3:08Ala(Ser123) mutant expressed in african green monkey COS7 cells assessed as inhibition of constitutively stimulated inositol phosphate accumulation

T5 sequence (Q92847 whole entry E124Q): as the sequence (Q92847 whole entry, looked up) above, with E124Q counted along it
T6 sequence (Q92847 whole entry S174A): as the sequence (Q92847 whole entry, looked up) above, with S174A counted along it
T4 sequence (Q92847 whole entry S123A): as the sequence (Q92847 whole entry, looked up) above, with S123A counted along it
T8 sequence (Q92847 whole entry V216A): as the sequence (Q92847 whole entry, looked up) above, with V216A counted along it
T13 sequence (Q92847 whole entry F312A): as the sequence (Q92847 whole entry, looked up) above, with F312A counted along it
T10 sequence (Q92847 whole entry F220A): as the sequence (Q92847 whole entry, looked up) above, with F220A counted along it
T14 sequence (Q92847 whole entry F119S): as the sequence (Q92847 whole entry, looked up) above, with F119S counted along it
T11 sequence (Q92847 whole entry R283Q): as the sequence (Q92847 whole entry, looked up) above, with R283Q counted along it
T9 sequence (Q92847 whole entry S217A): as the sequence (Q92847 whole entry, looked up) above, with S217A counted along it
T15 sequence (Q92847 whole entry I178A): as the sequence (Q92847 whole entry, looked up) above, with I178A counted along it
T1 sequence (Q92847 whole entry D99K): as the sequence (Q92847 whole entry, looked up) above, with D99K counted along it
T7 sequence (Q92847 whole entry M213A): as the sequence (Q92847 whole entry, looked up) above, with M213A counted along it
T3 sequence (Q92847 whole entry Q120A): as the sequence (Q92847 whole entry, looked up) above, with Q120A counted along it
T12 sequence (Q92847 whole entry N305A): as the sequence (Q92847 whole entry, looked up) above, with N305A counted along it
Chain of Growth hormone secretagogue receptor type 1 (Homo sapiens, UniProt Q92847, F279A) (Q92847 whole entry F279A): as the sequence (Q92847 whole entry, looked up) above, with F279A counted along it

## CC(C)C[C@H](NC(=O)[C@H](CC(C)C)NC(=O)[C@@H](Cc1c[nH]c2ccccc12)NC(=O)[C@H](Cc1ccccc1)NC(=O)[C@@H](Cc1c[nH]c2ccccc12)NC(=O)[C@@H](N)CCCCN)C(N)=O
[1]
  IC50: > 1 µM
[2]
  IC50: > 1 µM
[3]
  IC50: 0.032 µM
[4]
  IC50: 0.013 µM
[5]
  IC50: 0.036 µM
[6]
  IC50: > 1 µM
[7]
  IC50: 0.021 µM
[8]
  IC50: > 1 µM
[9]
  IC50: 0.0026 µM
[10]
  IC50: 0.029 µM
[11]
  IC50: 0.027 µM
[12]
  IC50: 0.083 µM
[13]
  IC50: 0.019 µM
[14]
  IC50: > 1 µM
[15]
  IC50: 0.061 µM
[16]
  IC50: > 1 µM
[17]
  IC50: > 1 µM
[18]
  EC50: 0.06 µM
[19]
  EC50: 0.043 µM

## CC(C)C[C@H](NC(=O)[C@H](CC(C)C)NC(=O)[C@@H](Cc1c[nH]c2ccccc12)NC(=O)[C@H](Cc1ccccc1)NC(=O)[C@@H](Cc1c[nH]c2ccccc12)NC(=O)[C@@H](CCCNC(=N)N)NC(=O)[C@H]1CCCN1C(=O)[C@@H](N)CC(=O)O)C(N)=O
[4]
  IC50: 0.21 µM
[5]
  IC50: 0.112 µM

## CC(C)C[C@H](NC(=O)[C@H](CC(C)C)NC(=O)[C@@H](Cc1c[nH]c2ccccc12)NC(=O)[C@H](Cc1ccccc1)NC(=O)[C@@H](Cc1c[nH]c2ccccc12)NC(=O)[C@H](C)N)C(N)=O
[20]
  IC50: 0.015 µM
[21]
  IC50: > 1 µM
[22]
  IC50: > 1 µM
[23]
  IC50: 0.041 µM
[24]
  IC50: > 1 µM
[25]
  IC50: > 1 µM
[26]
  IC50: 0.0061 µM
[27]
  IC50: 0.16 µM
[28]
  IC50: 0.00035 µM
[29]
  IC50: > 1 µM
[30]
  IC50: 0.014 µM
[31]
  IC50: > 1 µM
[32]
  IC50: > 1 µM
[33]
  IC50: > 1 µM
[34]
  IC50: 0.015 µM
[35]
  IC50: 0.081 µM
[36]
  IC50: > 1 µM
[4]
  IC50: 0.053 µM
[5]
  IC50: 0.015 µM
[37]
  IC50: 0.028 µM
